From ChEMBL document CHEMBL4364248, “Discovery of 1,2,4-oxadiazole-Containing hydroxamic acid derivatives as histone deacetylase inhibitors potential application in cancer therapy” (Eur J Med Chem, 2019)
Calls of active or inactive are those of the source. No cut-off for these calls is given here.

Columns and labels:
Histone deacetylase 1 = Histone deacetylase 1 (Homo sapiens, UniProt Q13547); assay: Inhibition of recombinant full length HDAC1 (unknown origin) using Ac-peptide-AMC as substrate at 100 nM after 1 hr by fluorescence assay relative to control
Sequence of Histone deacetylase 1 (Q13547 whole entry): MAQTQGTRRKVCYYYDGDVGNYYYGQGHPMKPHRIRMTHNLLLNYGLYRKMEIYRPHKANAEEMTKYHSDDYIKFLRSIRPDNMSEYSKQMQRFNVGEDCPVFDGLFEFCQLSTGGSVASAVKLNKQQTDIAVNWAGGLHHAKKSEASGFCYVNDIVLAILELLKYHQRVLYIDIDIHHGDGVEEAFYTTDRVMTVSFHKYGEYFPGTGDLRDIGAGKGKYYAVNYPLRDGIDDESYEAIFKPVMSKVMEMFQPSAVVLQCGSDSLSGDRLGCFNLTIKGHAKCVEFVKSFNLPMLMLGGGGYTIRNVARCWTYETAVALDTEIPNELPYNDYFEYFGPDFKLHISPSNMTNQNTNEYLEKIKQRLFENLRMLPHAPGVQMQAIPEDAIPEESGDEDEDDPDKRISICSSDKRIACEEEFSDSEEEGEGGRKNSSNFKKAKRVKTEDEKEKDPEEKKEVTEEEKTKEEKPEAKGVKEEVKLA
Procedure, shortened: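 Full-length recombinant HDAC1 or HDAC6 was incubated with compound, trypsin and Ac-peptide-AMC substrate for 1 h at room temperature. Fluorescence was read at ex 355/em 460 nm. Inhibition was calculated against the DMSO vehicle control.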

Histone deacetylase 4 = Histone deacetylase 4 (Homo sapiens, UniProt P56524); assay: Inhibition of recombinant full length human HDAC4 expressed in sf9 insect cells using Ac-peptide-AMC as substrate after 1 hr by fluorescence assay
Sequence of Histone deacetylase 4 (P56524 whole entry, the tested form may be a part): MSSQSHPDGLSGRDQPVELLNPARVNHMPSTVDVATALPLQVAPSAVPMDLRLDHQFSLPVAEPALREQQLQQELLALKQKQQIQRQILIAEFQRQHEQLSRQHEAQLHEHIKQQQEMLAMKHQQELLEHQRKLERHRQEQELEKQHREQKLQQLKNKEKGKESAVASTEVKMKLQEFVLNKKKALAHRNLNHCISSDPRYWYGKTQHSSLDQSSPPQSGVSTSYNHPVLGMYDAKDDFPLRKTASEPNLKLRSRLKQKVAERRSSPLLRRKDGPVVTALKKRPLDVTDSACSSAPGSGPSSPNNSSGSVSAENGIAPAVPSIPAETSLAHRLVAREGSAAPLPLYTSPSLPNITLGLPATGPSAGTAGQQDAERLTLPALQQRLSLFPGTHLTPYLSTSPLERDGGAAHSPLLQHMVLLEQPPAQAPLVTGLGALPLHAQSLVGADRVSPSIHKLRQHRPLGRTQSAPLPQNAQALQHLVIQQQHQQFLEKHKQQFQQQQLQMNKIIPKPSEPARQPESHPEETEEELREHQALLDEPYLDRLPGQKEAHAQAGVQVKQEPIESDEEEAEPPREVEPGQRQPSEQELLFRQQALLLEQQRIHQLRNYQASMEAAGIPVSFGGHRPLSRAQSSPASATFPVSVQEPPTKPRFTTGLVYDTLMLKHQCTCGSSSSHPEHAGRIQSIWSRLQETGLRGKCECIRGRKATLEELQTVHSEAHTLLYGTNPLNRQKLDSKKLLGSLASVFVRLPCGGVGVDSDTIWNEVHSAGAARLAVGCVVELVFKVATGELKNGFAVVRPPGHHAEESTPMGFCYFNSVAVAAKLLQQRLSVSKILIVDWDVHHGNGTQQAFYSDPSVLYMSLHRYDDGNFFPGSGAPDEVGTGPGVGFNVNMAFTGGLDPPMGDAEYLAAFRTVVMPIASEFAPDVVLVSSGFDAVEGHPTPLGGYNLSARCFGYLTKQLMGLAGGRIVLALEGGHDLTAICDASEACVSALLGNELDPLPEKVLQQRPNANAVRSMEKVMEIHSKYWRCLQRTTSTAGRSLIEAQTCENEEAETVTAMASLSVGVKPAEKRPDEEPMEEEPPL

Histone deacetylase 9 = Histone deacetylase 9 (Homo sapiens, UniProt Q9UKV0); assay: Inhibition of recombinant C-terminal His-tagged human HDAC9 (604 to 1066 residues) expressed in baculovirus infected Sf9 cells using Ac-peptide-AMC as substrate after 1 hr by fluorescence assay
Sequence of Histone deacetylase 9 (Q9UKV0 whole entry, the tested form may be a part): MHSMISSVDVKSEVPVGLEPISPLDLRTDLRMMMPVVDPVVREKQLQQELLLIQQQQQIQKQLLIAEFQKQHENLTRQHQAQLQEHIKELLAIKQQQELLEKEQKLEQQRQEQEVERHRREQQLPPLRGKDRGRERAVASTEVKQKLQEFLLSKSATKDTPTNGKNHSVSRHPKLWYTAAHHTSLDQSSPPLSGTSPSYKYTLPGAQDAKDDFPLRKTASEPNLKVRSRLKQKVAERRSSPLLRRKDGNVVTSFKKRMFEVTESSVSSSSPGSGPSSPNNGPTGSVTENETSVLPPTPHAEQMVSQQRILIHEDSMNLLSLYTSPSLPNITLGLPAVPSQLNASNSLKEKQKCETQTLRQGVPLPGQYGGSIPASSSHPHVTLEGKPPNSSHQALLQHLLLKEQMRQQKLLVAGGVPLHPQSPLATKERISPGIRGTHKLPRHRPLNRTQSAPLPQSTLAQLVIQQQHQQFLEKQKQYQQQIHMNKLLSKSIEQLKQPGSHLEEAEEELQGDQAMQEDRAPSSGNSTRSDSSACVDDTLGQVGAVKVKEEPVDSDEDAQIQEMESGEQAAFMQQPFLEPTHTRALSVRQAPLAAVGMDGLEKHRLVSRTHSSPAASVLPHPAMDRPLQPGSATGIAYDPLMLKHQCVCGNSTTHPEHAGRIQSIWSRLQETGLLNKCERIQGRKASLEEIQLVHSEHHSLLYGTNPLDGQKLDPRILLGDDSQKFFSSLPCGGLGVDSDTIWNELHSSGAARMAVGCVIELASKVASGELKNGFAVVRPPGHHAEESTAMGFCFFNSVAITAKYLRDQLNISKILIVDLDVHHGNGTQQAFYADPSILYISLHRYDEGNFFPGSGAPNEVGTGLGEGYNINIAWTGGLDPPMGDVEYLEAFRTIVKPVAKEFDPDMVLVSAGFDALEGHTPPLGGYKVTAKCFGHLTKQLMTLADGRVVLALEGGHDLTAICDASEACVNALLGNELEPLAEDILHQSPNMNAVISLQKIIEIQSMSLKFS

RPMI-8226 = assay: Antiproliferative activity against human RPMI8226 cells after 72 hrs by MTT assay; assay type: functional, cell-based; conditions: RPMI-8226, 72 h
JeKo-1 [1] = assay: Cell cycle arrest in human JeKo1 cells assessed as accumulation at S phase at 10 nM after 24 hrs by propidium iodide staining based flow cytometric analysis (reference value: 26.13 %); assay type: functional
JeKo-1 [2] = assay: Cell cycle arrest in human JeKo1 cells assessed as accumulation at S phase at 100 nM after 24 hrs by propidium iodide staining based flow cytometric analysis (reference value: 26.13 %); assay type: functional
JeKo-1 [3] = assay: Induction of apoptosis in human JeKo1 cells assessed as late apoptotic cells at 10 nM after 48 hrs by annexin V-FITC/propidium iodide staining-based flow cytometric method (reference value: 3.07 %); assay type: functional
Procedure, shortened: (§1)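 Jeko-1 cells were grown in RPMI-1640 with 10% FBS at 37 °C under 5% CO2. They were exposed to 0, 10, 100 or 1000 nM for 48 h, then apoptosis induction was analysed.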

JeKo-1 [4] = assay: Induction of apoptosis in human JeKo1 cells assessed as viable cells at 100 nM after 48 hrs by annexin V-FITC/propidium iodide staining-based flow cytometric method (reference value: 91.6 %); assay type: functional; conditions: JeKo-1, 48 h, read-out: Activity; procedure, shortened: as §1
JeKo-1 [5] = assay: Induction of apoptosis in human JeKo1 cells assessed as early apoptotic cells at 100 nM after 48 hrs by annexin V-FITC/propidium iodide staining-based flow cytometric method (reference value: 3.34 %); assay type: functional; procedure, shortened: as §1
JeKo-1 [6] = assay: Induction of apoptosis in human JeKo1 cells assessed as necrotic cells at 1000 nM after 48 hrs by annexin V-FITC/propidium iodide staining-based flow cytometric method (reference value: 2.03 %); assay type: functional; procedure, shortened: as §1
JeKo-1 [7] = assay: Induction of apoptosis in human JeKo1 cells after 48 hrs by annexin V-FITC/propidium iodide staining-based flow cytometric method; assay type: functional, cell-based; procedure, shortened: as §1
[8] = Clearance in Sprague-Dawley rat at 5 mg/kg, iv measured upto 24 hrs by LC-MS/MS analysis; assay type: ADME, organism-based; conditions: in vivo
Procedure, shortened: (§2)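 SD rats (200-250 g), six per time point, given 5 mg/kg as a tail-vein bolus or orally. Blood was taken by cardiac puncture before dosing and at 5, 15, 30, 45 min and 1, 2, 4, 6, 8, 10, 12 and 24 h. Plasma was spun at 4000 g for 15 min at 4 °C and stored at -80 °C. Analysis was LC-MS/MS with multiple-reaction monitoring, followed by noncompartmental analysis.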

[9] = Volume of distribution at steady state in Sprague-Dawley rat at 5 mg/kg, iv measured upto 24 hrs by LC-MS/MS analysis; assay type: ADME, organism-based; conditions: in vivo, read-out: Vdss; procedure, shortened: as §2
[10] = Volume of distribution at steady state in Sprague-Dawley rat at 5 mg/kg, po measured upto 24 hrs by LC-MS/MS analysis; assay type: ADME, organism-based; conditions: in vivo
Procedure, shortened: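 SD rats (200-250 g), six per time point, given 5 mg/kg orally; blood drawn by cardiac puncture at 0, 5, 15, 30, 45 min and 1, 2, 4, 6, 8, 10, 12, 24 h, held on ice. Plasma separated by centrifugation (4000 g, 15 min, 4 °C), stored at -80 °C, assayed by LC-MS/MS in multiple-reaction monitoring mode; parameters from noncompartmental analysis.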

[11] = Half life in Sprague-Dawley rat plasma at 5 mg/kg, po measured upto 24 hrs by LC-MS/MS analysis; assay type: ADME, organism-based; procedure, shortened: as §2
Daudi [12] = assay: Antitumour activity against human Daudi cells xenografted in NOD/SCID mouse assessed as reduction in tumour growth at 10 mg/kg, iv treated on day 1,3 and 5 per week and measured for every 2 days; assay type: functional; conditions: read-out: TGI
Procedure, shortened: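 Daudi cells (107 in 100 µL serum-free RPMI 1640) were injected s.c. into the right flank of 5–6 week female NOD/SCID mice. At 100–200 mm3, mice were randomized six per group. Dosing was 10 mg/kg i.v. or 20 mg/kg p.o. in 8% HP-β-CD on days 1, 3 and 5 each week. Tumors were measured by caliper every 2 days, with TV = length × width² × 0.5.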

Daudi [13] = assay: Antitumour activity against human Daudi cells xenografted in NOD/SCID mouse assessed as increase in acetylated H4 expression at 10 mg/kg, iv treated on day 1,3 and 5 per week by immunohistochemical analysis; assay type: functional, organism-based
Procedure, shortened: (§3)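 Daudi s.c. xenografts in female NOD/SCID mice (5–6 weeks) were randomized six per group at 100–200 mm3. Dosing was 10 mg/kg i.v. or 20 mg/kg p.o. in 8% HP-β-CD on days 1, 3 and 5 weekly. Tumors were collected at study end for immunohistochemistry, with comparison to the control group.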

Daudi [14] = assay: Antitumour activity against human Daudi cells xenografted in NOD/SCID mouse assessed as DNA damage at 10 mg/kg, iv treated on day 1,3 and 5 per week; assay type: functional, organism-based; procedure, shortened: as §3
Daudi [15] = assay: Antitumour activity against human Daudi cells xenografted in NOD/SCID mouse assessed as DNA damage at 20 mg/kg, po treated on day 1,3 and 5 per week; assay type: functional, organism-based; procedure, shortened: as §3
[16] = Toxicity in NOD/SCID mouse xenografted with human Daudi cells assessed as abnormal behavior at 20 mg/kg, po treated on day 1,3 and 5 per week and measured for every 2 days; assay type: organism-based; conditions: in vivo, 48 h
Procedure, shortened: (§4)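 Female NOD/SCID mice (5–6 weeks) bearing s.c. Daudi xenografts, six per group. Dosing was 10 mg/kg i.v. or 20 mg/kg p.o. in 8% HP-β-CD on days 1, 3 and 5 weekly. Behaviour was observed, and organ tissues were collected at sacrifice for H&E staining.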

[17] = Toxicity in NOD/SCID mouse xenografted with human Daudi cells assessed as organ damage at 20 mg/kg, po treated on day 1,3 and 5 per week and measured for every 2 days by H and E staining based assay; assay type: organism-based; conditions: in vivo, 48 h; procedure, shortened: as §4

inhibition (Histone deacetylase 1): 96% | IC50 (Histone deacetylase 4): 473 nM | IC50 (Histone deacetylase 9): 441 nM | IC50 (RPMI-8226): 15.6 nM | clearance [8]: 198 mL/min/kg | Vd [9]: 6.33 L/kg | Vdss [10]: 29.13 L/kg | half-life [11]: 60.6 min
SMILES: Cc1ccc(CN2CCC(c3noc(CN(C)c4ncc(C(=O)NO)cn4)n3)CC2)cc1
Activity (JeKo-1 [1]): 24% | Activity (JeKo-1 [2]): 8.5% | Activity (JeKo-1 [3]): 2.24% | viability at 0.1 µM (JeKo-1 [4]): 54.3% | Activity (JeKo-1 [5]): 28.3% | Activity (JeKo-1 [6]): 0.096% | Activity (JeKo-1 [7]): Dose-dependent effect | inhibition in vivo at 10 mg/kg (Daudi [12]): 46.1% | Activity (Daudi [13]): Active | Activity (Daudi [14]): Active | Activity (Daudi [15]): Active | Activity [16]: Non-Toxic | Activity [17]: Non-Toxic
